Assay results from ChEMBL document CHEMBL2086333, “Albopunctatone, an antiplasmodial anthrone-anthraquinone from the Australian ascidian Didemnum albopunctatum” (J Nat Prod, 2012).
Calls of active or inactive are those of the source. No cut-off for these calls is given here.

What was measured:
BT-474 [1] = experiment: Toxicity against human BT474 cells at =<40 uM incubated for 72 hrs by resazurin dye reduction assay; assay type: cell-based; settings: bt-474, 72 h
Outline: (§1)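 Adherent cancer cells seeded according to growth rate, compound exposure 72 h at 37 °C, 5% CO2, highest concentration 40 μM. Resazurin at 600 μM final, 4 h, fluorescence 530/595 nm. % growth inhibition scaled between >10% DMSO or 20 μM puromycin (100%) and 0.4% DMSO (0%). Triplicate. IC50 by variable-slope nonlinear regression on log dose.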

[2] = Toxicity against human MDA-M cells at =<40 uM incubated for 72 hrs by resazurin dye reduction assay; assay type: cell-based; outline: as §1
[3] = Selectivity index, ratio of cytotoxicity against human SU8686 cells to IC50 for chloroquine-sensitive Plasmodium falciparum 3D7; assay type: toxicity, cell-based; settings: read-out: Selectivity Index
PANC-1 [4] = experiment: Toxicity against human PANC1 cells at =<40 uM incubated for 72 hrs by resazurin dye reduction assay; assay type: cell-based; settings: panc-1, 72 h; outline: as §1
[5] = Selectivity index, ratio of cytotoxicity against human MDA-M cells to IC50 for chloroquine-sensitive Plasmodium falciparum 3D7; assay type: toxicity, cell-based; settings: read-out: Selectivity Index
[6] = Selectivity index, ratio of cytotoxicity against human PANC1 cells to IC50 for chloroquine-sensitive Plasmodium falciparum 3D7; assay type: toxicity, cell-based, PANC-1; settings: read-out: Selectivity Index
Plasmodium falciparum [7] = experiment: Antimalarial activity against chloroquine-resistant Plasmodium falciparum Dd2 assessed as reduction in parasite replication incubated for 72 hrs; settings: Dd2, 72 h
Plasmodium falciparum [8] = experiment: Antimalarial activity against chloroquine-sensitive Plasmodium falciparum 3D7 assessed as reduction in parasite replication incubated for 72 hrs; settings: 3D7, 72 h
HEK293 = experiment: Toxicity against human HEK293 cells at =<40 uM incubated for 72 hrs by resazurin dye reduction assay; assay type: cell-based; settings: hek293, 72 h
Outline: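 HEK293 adherent cells, compound exposure 72 h at 37 °C, 5% CO2, highest concentration 40 μM. Supernatant replaced with 10% Presto Blue in DMEM plus 2 mM glutamax, 3 h, fluorescence 530/595 nm. % inhibition scaled between >10% DMSO or 20 μM puromycin (100%) and 0.4% DMSO (0%). Triplicate. IC50 by variable-slope nonlinear regression.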

MCF-10A = experiment: Toxicity against human MCF10A cells at =<40 uM incubated for 72 hrs by resazurin dye reduction assay; assay type: cell-based; outline: as §1
[9] = Selectivity index, ratio of cytotoxicity against human BxPC3 cells to IC50 for chloroquine-sensitive Plasmodium falciparum 3D7; assay type: toxicity, cell-based, BXPC-3; settings: read-out: Selectivity Index
[10] = Selectivity index, ratio of cytotoxicity against human MCF10A cells to IC50 for chloroquine-sensitive Plasmodium falciparum 3D7; assay type: toxicity, cell-based, MCF-10A; settings: read-out: Selectivity Index
[11] = Selectivity index, ratio of cytotoxicity against human BT474 cells to IC50 for chloroquine-sensitive Plasmodium falciparum 3D7; assay type: toxicity, cell-based, BT-474; settings: read-out: Selectivity Index
BXPC-3 [12] = experiment: Toxicity against human BxPC3 cells at =<40 uM incubated for 72 hrs by resazurin dye reduction assay; assay type: cell-based; settings: bxpc-3, 72 h; outline: as §1
[13] = system: Trypanosoma brucei brucei; experiment: Antitrypanosomal activity against Trypanosoma brucei brucei up to 40 uM incubated for 48 hrs by Alamar Blue assay; assay type: functional, organism-based
Outline: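 T. b. brucei at 2000 cells/mL in HMI-9 with 10% FCS and penicillin/streptomycin, preincubated 24 h. Compound in DMSO prediluted 1:20 in supplemented DMEM, tested up to 40 μM, 48 h at 37 °C, 5% CO2. Alamar Blue added, 2 h under the same conditions then 22 h RT. Fluorescence ex 535/em 590 nm.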

[14] = Toxicity against human SU8686 cells at =<40 uM incubated for 72 hrs by resazurin dye reduction assay; assay type: cell-based; settings: su.86.86, 72 h; outline: as §1
[15] = Selectivity index, ratio of cytotoxicity against human HEK293 cells to IC50 for chloroquine-sensitive Plasmodium falciparum 3D7; assay type: toxicity, cell-based; settings: read-out: Selectivity Index
Plasmodium falciparum [16] = experiment: Antimalarial activity against chloroquine-sensitive Plasmodium falciparum 3D7 assessed as reduction in parasite replication at 40 uM incubated for 72 hrs
Plasmodium falciparum [17] = experiment: Antimalarial activity against chloroquine-resistant Plasmodium falciparum Dd2 assessed as reduction in parasite replication at 40 uM incubated for 72 hrs
[18] = Growth inhibition of human MDA-M cells at 20 uM incubated for 72 hrs by resazurin dye reduction assay; assay type: functional; settings: read-out: GI
BXPC-3 [19] = experiment: Growth inhibition of human BxPC3 cells at 20 uM incubated for 72 hrs by resazurin dye reduction assay; assay type: functional; settings: BXPC-3, 72 h, read-out: GI
[20] = Growth inhibition of human SU8686 cells at 20 uM incubated for 72 hrs by resazurin dye reduction assay; assay type: functional; settings: SU.86.86, 72 h, read-out: GI
PANC-1 [21] = experiment: Growth inhibition of human PANC1 cells at 20 uM incubated for 72 hrs by resazurin dye reduction assay; assay type: functional; settings: PANC-1, 72 h, read-out: GI
[22] = Growth inhibition of human HEK293 cells at 20 uM incubated for 72 hrs by resazurin dye reduction assay; assay type: cell-based; settings: read-out: GI
[23] = Growth inhibition of human MCF10A cells at 20 uM incubated for 72 hrs by resazurin dye reduction assay; assay type: cell-based, MCF-10A; settings: read-out: GI
BT-474 [24] = experiment: Growth inhibition of human BT474 cells at 20 uM incubated for 72 hrs by resazurin dye reduction assay; assay type: functional; settings: BT-474, 72 h, read-out: GI

Row | Structure (SMILES) | Activity (BT-474 [1]) | Activity [2] | Activity (PANC-1 [4]) | IC50 (Plasmodium falciparum [8]) [nM] | Activity (HEK293) | Activity (MCF-10A) | Activity (BXPC-3 [12]) | Activity [13] | Activity [14] | further results
1 | O=C1c2cccc(O)c2C(=O)c2c1ccc(C1(O)c3cccc(O)c3C(=O)c3c(O)cccc31)c2O [ALBOPUNCTATONE] | Non-toxic | Non-toxic | Non-toxic | 4400 | Non-toxic | Non-toxic | Non-toxic | inactive | Non-toxic | selectivity ratio [3]: > 9.1; selectivity ratio [5]: > 9.1; selectivity ratio [6]: > 9.1; IC50 (Plasmodium falciparum [7]): 5.3 µM; selectivity ratio [9]: > 9.1; selectivity ratio [10]: > 9.1; selectivity ratio [11]: > 9.1; selectivity ratio [15]: > 9.1
2 | C[C@@H]1CC[C@H]2[C@@H](C)C(=O)O[C@@H]3O[C@@]4(C)CC[C@@H]1[C@]32OO4 [ARTEMISININ] | – | – | – | 7.2 | – | – | – | – | – | –
3 | O=C1c2cccc(O)c2C(=O)c2c(O)cccc21 [DANTHRON] | Non-toxic | Non-toxic | Non-toxic | – | Non-toxic | Non-toxic | Non-toxic | inactive | Non-toxic | Activity (Plasmodium falciparum [16]): inactive; Activity (Plasmodium falciparum [17]): inactive
4 | COc1ccc(C[C@H](N)C(=O)N[C@H]2[C@@H](O)[C@H](n3cnc4c(N(C)C)ncnc43)O[C@@H]2CO)cc1 [PUROMYCIN] | – | – | – | 89 | – | – | – | – | – | inhibition of growth at 20 µM [18]: 100%; inhibition of growth at 20 µM (BXPC-3 [19]): 100%; inhibition of growth at 20 µM [20]: 100%; inhibition of growth at 20 µM (PANC-1 [21]): 100%; inhibition at 72 h, 20 µM [22]: 100%; inhibition at 72 h, 20 µM [23]: 100%; inhibition of growth at 20 µM (BT-474 [24]): 100%
